Measured values as given in ChEMBL document CHEMBL3393025, “Discovery of dual leucine zipper kinase (DLK, MAP3K12) inhibitors with activity in neurodegeneration models” (J Med Chem, 2015).
One block for each compound: values may come before it.

Key:
[1] = biological target: T1, Mitogen-activated protein kinase kinase kinase 12 (Homo sapiens, UniProt Q12852); test: Inhibition of DLK (unknown origin)
T1 sequence (Q12852 whole entry): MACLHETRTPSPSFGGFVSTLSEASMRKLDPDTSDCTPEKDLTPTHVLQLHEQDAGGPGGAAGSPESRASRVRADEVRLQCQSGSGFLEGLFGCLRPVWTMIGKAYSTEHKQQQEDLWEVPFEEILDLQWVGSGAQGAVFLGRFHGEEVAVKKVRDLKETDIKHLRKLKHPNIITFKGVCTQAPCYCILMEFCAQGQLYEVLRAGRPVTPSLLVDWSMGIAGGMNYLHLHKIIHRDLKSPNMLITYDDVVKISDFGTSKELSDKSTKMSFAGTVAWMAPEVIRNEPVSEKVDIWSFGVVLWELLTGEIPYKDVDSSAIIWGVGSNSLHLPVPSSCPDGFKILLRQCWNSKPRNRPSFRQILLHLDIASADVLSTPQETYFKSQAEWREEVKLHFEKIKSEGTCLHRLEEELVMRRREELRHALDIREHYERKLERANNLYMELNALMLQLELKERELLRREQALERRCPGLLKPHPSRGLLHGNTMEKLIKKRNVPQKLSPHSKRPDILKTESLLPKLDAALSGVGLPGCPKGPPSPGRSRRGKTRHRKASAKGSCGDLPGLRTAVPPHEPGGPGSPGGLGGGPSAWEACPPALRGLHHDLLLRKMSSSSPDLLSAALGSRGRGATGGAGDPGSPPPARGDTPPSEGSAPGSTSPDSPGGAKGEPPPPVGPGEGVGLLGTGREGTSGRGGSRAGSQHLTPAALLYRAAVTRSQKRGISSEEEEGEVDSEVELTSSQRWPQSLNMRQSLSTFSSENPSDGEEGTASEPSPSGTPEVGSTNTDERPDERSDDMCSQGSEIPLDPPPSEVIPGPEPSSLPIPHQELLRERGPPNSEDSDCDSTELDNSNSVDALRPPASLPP

[2] = biological target: T1, Mitogen-activated protein kinase kinase kinase 12; test: Inhibition of human DLK transfected in HEK293 cells assessed as JNK phosphorylation after 5.5 hrs by Hoechst-33342 staining-based assay; assay type: cell-based
[3] = Neuroprotective activity in E14.5 rat embryo DRG neurons; assay type: functional; conditions: drg neuron
Summary of the method: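 DRG neurons freshly dissected from E14.5 rat embryos, plated at 1200−2000 cells/well on an astrocyte monolayer in DMEM/F12 with N3 supplement, 0.18% glucose and 25 ng/mL NGF. 200 μM uridine and 100 μM 5-fluorodeoxyuridine added next day. Cultured 4 days before axon degeneration assay. IC50 reported.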

SMILES: N#Cc1ccnc(Nc2cc(C3CN(C4COC4)C3)cc(N3CCC(F)(F)C3)n2)c1
- Ki [1]: 0.7 nM
- IC50 [2]: 57 nM
- IC50 [3]: 99 nM

SMILES: COc1ccnc(Nc2cc(C3CCCN(C(=O)c4ccccc4)C3)nc(C)n2)c1 (racemic)
- Ki [1]: 57 nM
- IC50 [2]: 1000 nM

SMILES: CCc1cc(C2CCN(C3COC3)CC2)cc(Nc2cc(C#N)ccn2)n1
- IC50 [2]: 213 nM
- IC50 [3]: 916 nM

SMILES: CC(=O)N1CCC(c2cc(Nc3cc(C#N)ccn3)nc(N3CCC(F)(F)C3)c2)CC1
- Ki [1]: 25 nM
- IC50 [3]: 180 nM

SMILES: Cc1nc(Nc2cc(C(C)C)ccn2)cc(C2CCCN(C(=O)c3ccccc3)C2)n1 (racemic)
- Ki [1]: 4 nM
- IC50 [2]: 1300 nM

SMILES: CC(C)(O)c1cc(Nc2cc(C#N)ccn2)nc(N2CCC(F)(F)C2)c1
- Ki [1]: 5 nM
- IC50 [2]: 125 nM
- IC50 [3]: 401 nM

SMILES: Cc1nc(Nc2ccccn2)cc(C2CCCN(C(=O)c3ccccc3)C2)n1 (racemic)
- Ki [1]: 942 nM

SMILES: Cc1cc(C2CCN(C3COC3)CC2)cc(Nc2cc(C#N)ccn2)n1
- IC50 [2]: 1600 nM

SMILES: N#Cc1ccnc(Nc2cc(C3(C#N)CCOCC3)cc(N3CCC(F)(F)C3)n2)c1
- Ki [1]: 5 nM
- IC50 [2]: 79 nM

SMILES: Cc1ccnc(Nc2cc(C3CCCN(C(=O)c4ccccc4)C3)nc(C)n2)c1 (racemic)
- Ki [1]: 85 nM
- IC50 [2]: 767 nM

SMILES: Cc1nc(Nc2cc(C#N)ccn2)cc(C2CCCN(C(=O)c3ccccc3)C2)n1 (racemic)
- Ki [1]: 90 nM
- IC50 [2]: 1000 nM

SMILES: CC(C)(C#N)c1cc(Nc2cc(C#N)ccn2)nc(N2CCC(F)(F)C2)c1
- Ki [1]: 14 nM
- IC50 [2]: 193 nM

SMILES: Cc1nc(Nc2cc(C3CC3)ccn2)cc(C2CCCN(C(=O)c3ccccc3)C2)n1 (racemic)
- Ki [1]: 18 nM
- IC50 [2]: 486 nM

SMILES: Cc1nc(Nc2ncc(C)s2)cc(C2CCCN(C(=O)c3ccccc3)C2)n1 (racemic)
- Ki [1]: 35 nM
- IC50 [2]: 641 nM

SMILES: N#Cc1ccnc(Nc2cc(C3CCN(C4COC4)CC3)cc(OC3CCC3)n2)c1
- Ki [1]: 0.2 nM
- IC50 [2]: 64 nM
- IC50 [3]: 46 nM

SMILES: N#Cc1ccnc(Nc2cc(C3CCN(C4COC4)CC3)cc(N3CCC3)n2)c1
- Ki [1]: 8 nM
- IC50 [2]: 141 nM
- IC50 [3]: 448 nM

SMILES: COC1CN(c2cc(C3CCN(C4COC4)CC3)cc(Nc3cc(C#N)ccn3)n2)C1
- Ki [1]: 8 nM
- IC50 [2]: 233 nM
- IC50 [3]: 697 nM

SMILES: N#Cc1ccnc(Nc2cc(C3CCN(C4COC4)CC3)cc(C3CC3)n2)c1
- Ki [1]: 1 nM
- IC50 [2]: 62 nM
- IC50 [3]: 155 nM

Continued, in another order:

- Ki [1]: 7 nM
- IC50 [2]: 408 nM
SMILES: FC1(F)CCN(c2nc(Nc3cc(C(F)(F)F)ccn3)cc(C3CCCNC3)n2)C1 (stereo not drawn)

- Ki [1]: 0.9 nM
- IC50 [2]: 70 nM
SMILES: N#Cc1ccnc(Nc2cc(C3CCOCC3)cc(N3CCC(F)(F)C3)n2)c1

- Ki [1]: 24 nM
- IC50 [2]: 229 nM
SMILES: Cc1nc(Nc2cc(C(F)(F)F)ccn2)cc(C2CCCN(C(=O)c3ccccc3)C2)n1 (racemic)

- Ki [1]: 1 nM
- IC50 [2]: 69 nM
SMILES: CC(=O)N1CCC(c2cc(Nc3cc(C(F)(F)F)ccn3)nc(N3CCC(F)(F)C3)c2)CC1
- IC50 [3]: 171 nM

- Ki [1]: 725 nM
SMILES: Cc1nc(Nc2cc(C(F)(F)F)ccn2)cc(C2CCCNC2)n1 (racemic)

- Ki [1]: 431 nM
SMILES: CC(=O)N1CCC(c2cc(Nc3cc(C(F)(F)F)ccn3)nc(N3CCOCC3)n2)CC1

- Ki [1]: 7 nM
- IC50 [2]: 109 nM
SMILES: FC(F)(F)c1ccnc(Nc2cc(C3CCCNC3)nc(N3CCCC3)n2)c1 (stereo not drawn)

- Ki [1]: 33 nM
- IC50 [2]: 300 nM
SMILES: CC(=O)N1CCC(c2cc(Nc3cc(C(F)(F)F)ccn3)nc(N3CCC(F)(F)C3)n2)CC1

- Ki [1]: 41 nM
- IC50 [2]: 440 nM
SMILES: FC1(F)CCN(c2nc(Nc3cc(C(F)(F)F)ccn3)cc(C3CCOCC3)n2)C1

- Ki [1]: 166 nM
SMILES: CC(=O)N1CCC(c2cc(Nc3cc(C(F)(F)F)ccn3)nc(N3CC(F)(F)C3)n2)CC1
